Entries after “also recorded” stand apart in the source; their conditions may differ.
What was measured:
human MrgprX3 = assay: Calcium imaging of MrgprX3-expressing CHO cells; assay type: cell-based; conditions: Ca^2+ imaging, fig. S4
Method in brief: (§1)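 Each receptor was transfected individually into CHO cells. Cells were loaded with fura-2 acetoxymethyl ester for 45 min at 37°C, washed, and imaged at 340- and 380-nm excitation to detect intracellular free Ca2+. There were at least three independent experiments, with at least 100 cells analysed each time.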

human subjects = conditions: ref [5], cited from earlier work
human MrgprX2 = assay: Calcium imaging of MrgprX2-expressing CHO cells; assay type: cell-based; conditions: Ca^2+ imaging, fig. S4
Method in brief: as §1

human MrgprX1 = assay: Calcium imaging of MrgprX1-expressing CHO cells; assay type: cell-based; conditions: Ca^2+ imaging, fig. S4
Method in brief: as §1

human MrgprX4 = assay: Calcium imaging of MrgprX4-expressing CHO cells; assay type: cell-based; conditions: Ca^2+ imaging, fig. S4
Method in brief: as §1

MrgprA3 = assay: Calcium imaging of MrgprA3-expressing CHO cells; assay type: cell-based, mouse; conditions: chloroquine 100 µM; n = 155 cells
Method in brief: as §1

[1] = tested on: WT DRG neurons electroporated with siRNA; assay: Calcium imaging of WT DRG neurons electroporated with siRNA; assay type: cell-based, mouse; conditions: CQ 1 mM
mice [2] = conditions: cited from earlier work
mice [3] = assay: Scratching behavior after injection into the nape of the neck; assay type: in vivo, mouse; conditions: trypsin 200 µg, 50 µl, PAR2^−/− n = 6 vs WT n = 6
Method in brief: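 Male mice aged 2 to 3 months (20 to 30 g) were backcrossed to C57BL/6 for at least 10 generations and scored blind to genotype. A scratching bout was continuous hindpaw scratching directed at the injection site. Bouts were counted in 5-min intervals over a 30-min observation period after injection.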

mouse hindpaws = assay: Thermal hyperalgesia, paw withdrawal latency to radiant heat; assay type: in vivo; conditions: trypsin 100 ng, 10 µl, intraplantar; WT n = 7, Mrgpr-clusterΔ^−/− n = 8, PAR2^−/− n = 10
MrgprC11 [4] = molecular target: T1, MrgprC11 (Mus musculus, UniProt Q8CIP3); assay: Calcium imaging of MrgprC11-expressing CHO cells; assay type: cell-based; conditions: for activation of MrgprC11 (calcium response): MrgprC11-expressing CHO cells, concentration not given
T1 sequence (Q8CIP3 1-322): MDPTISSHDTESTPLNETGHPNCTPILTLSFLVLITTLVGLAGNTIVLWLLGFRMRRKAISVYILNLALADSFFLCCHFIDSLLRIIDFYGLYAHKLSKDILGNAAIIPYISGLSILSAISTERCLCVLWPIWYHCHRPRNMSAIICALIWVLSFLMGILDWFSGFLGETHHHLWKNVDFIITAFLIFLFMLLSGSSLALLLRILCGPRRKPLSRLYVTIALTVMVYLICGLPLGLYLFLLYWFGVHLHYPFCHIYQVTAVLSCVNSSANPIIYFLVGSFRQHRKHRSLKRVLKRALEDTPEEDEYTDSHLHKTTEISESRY

MrgprC11 [5] = molecular target: T1, MrgprC11; conditions: ref [8], [11]; cited from earlier work
MrgprC11 [6] = molecular target: T1, MrgprC11; assay: Calcium imaging of Mrgpr-clusterΔ^−/− DRG neurons electroporated with MrgprC11; assay type: cell-based; conditions: MrgprC11-expressing Mrgpr-clusterΔ^−/− neurons, n = 66; BAM(8–22) 2 µM
DRG neurons = assay: Whole-cell current-clamp recording of cultured DRG neurons; assay type: cell-based, mouse; conditions: n = 6; perfused with 1 mM SLIGRL or BAM(8–22) for 20 s, pH 7.38, room temperature (~25°C)

Molecule: SLIGKV
- calcium response, MrgprX3-expressing CHO cells (human MrgprX3): insensitive to the peptide
- itch in human subjects (human subjects; intracutaneous injection, low millimolar range): provokes itch in human subjects
- calcium response, MrgprX2-expressing CHO cells (human MrgprX2): exhibited a response
- calcium response, MrgprX1-expressing CHO cells (human MrgprX1): insensitive to the peptide
- calcium response, MrgprX4-expressing CHO cells (human MrgprX4): insensitive to the peptide

Molecule: CCN(CC)CCCC(C)Nc1ccnc2cc(Cl)ccc12 (stereo not shown) [chloroquine]
- calcium response, MrgprA3-expressing CHO cells (MrgprA3): could be activated by chloroquine; also recorded: responded
- chloroquine sensitivity ([1]; WT DRG neurons + MrgprA3 siRNA): abolished the chloroquine response
- chloroquine sensitivity ([1]; WT DRG neurons + MrgprA3 siRNA, listed as CQ): completely abolished CQ sensitivity
- chloroquine sensitivity ([1]; WT DRG neurons + MrgprC11 siRNA, n = 7 CQ-sensitive neurons): still sensitive

Molecule: trypsin
- itch in humans (human subjects; skin application, [6]): induces itch in humans
- scratching response to trypsin in mice (mice [2]; injection into nape of neck, ref [4]): induces a scratching response
- scratching behavior in mice (mice [2]; intradermal injection, ref [3], [4]): elicit scratching behavior in mice
- trypsin-induced scratching in PAR2^−/− mice (mice [3]): significantly stronger in PAR2^−/− mice; also recorded: scratched significantly more than did wild-type controls
- trypsin-induced thermal hyperalgesia (paw withdrawal latency) (mouse hindpaws): comparable among wild-type, Mrgpr knockout, and PAR2 knockout mice; also recorded: comparable among the three groups

Molecule: LRGILS-NH2
- activation of MrgprC11 (calcium response) (MrgprC11 [4]): None of these derivatives induced significant calcium responses in cells

Molecule: bovine adrenal medulla peptide [BAM(8–22)]
- agonism at MrgprC11 (MrgprC11 [5]): specific agonist for MrgprC11
- evoked scratching in Mrgpr-clusterΔ^−/− mice (mice [2]; Mrgpr-clusterΔ^−/− mice, ref [8]): reduced
- Mrgpr-dependent scratching response (mice [2]; ref [8]): induces an Mrgpr-dependent scratching response
- increase in [Ca^2+]i (MrgprC11 [6]): showed increased [Ca^2+]i
- calcium response, MrgprC11-expressing CHO cells (MrgprC11 [4]; BAM(8–22) 2 µM, n = 150 cells): responded
- action potentials evoked in SLIGRL-sensitive WT DRG neurons (DRG neurons): All of them also generated action potentials

Molecule: SLIGRL [SLIGRL without amidation (−NH2)]
- activation of MrgprC11 (calcium response) (MrgprC11 [4]): None of these derivatives induced significant calcium responses in cells

— article PMC3144551 (Science signaling, 2011)
